pEC50, pIC50: −log10 of the molar value. Calls of active or inactive are those of the source. The rule behind the calls is not given here. Some results are limits rather than exact numbers.

Data set [1] relates to Hepatitis C virus. The experiment in a line: Inhibition of subgenomic HCV RNA replication in Huh7 cells by cell-based replicon assay. Type of data set: functional, organism-based, Hepacivirus hominis. To be noted: Huh-7. Summed up:
(§1)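 Subgenomic HCV RNA replicon in Huh-7 cells. Replicon RNA was quantified by RT-PCR and normalized to cellular GAPDH mRNA. EC50 runs were done in duplicate on two separate weighings.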
Background: In antiviral work, replicon cells carry a viral genome segment that copies itself.

The subject of data set [2] is Enterovirus C. The data set can be described thus: Inhibition of poliovirus RNA-dependent RNA polymerase at 200 to 250 uM.
The nature of data set [3]: Inhibition of HCV NS5B polymerase. Set-up: species or system Hepacivirus hominis. The method in brief:
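N-terminally tagged full-length NS5B construct; IC50 values are the mean of duplicate measurements on two separate weighings.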

The species entered for data set [4] is Bos taurus. The experiment in a line: Inhibition of calf thymus DNA-dependent RNA polymerase 2 at 200 to 250 uM.
Data set [5] is described as follows: Cytotoxicity against Huh7 cells. The format is cell-based. Particulars: human, huh-7.
Data set [6] deals with Hepatitis C virus. The experiment in a line: Inhibition of subgenomic HCV RNA replication in Huh7 cells at 3.4 uM by cell-based replicon assay. To be noted: Huh-7. The format is functional, Hepacivirus hominis. The method in brief: as §1
A short description of data set [7]: Distribution coefficient, log D at pH 7.2. The format is physicochemical. Particulars: octanol/water. The method in brief: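 Shake-flask partitioning between octanol and 100 mM phosphate buffer, pH 7.2; reported as log D(oct/buffer).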
Data set [8] has as its system Hepatitis C virus. The experiment in a line: Inhibition of subgenomic HCV RNA replication in Huh7 cells at 74 uM by cell-based replicon assay. The format is functional, Hepacivirus hominis. Particulars: Huh-7. The method in brief:
as §1

Data set [9] in a line: Solubility in phosphate buffer at pH 7.2. The format is physicochemical. Summed up:
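Solubility measured in phosphate buffer at pH 7.2.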

By pEC50 is commonly meant the negative decadic logarithm of the EC50, by convention in mol/L. For orientation: inhibition means the percentage by which the read-out fell short of the control. Low readings indicate a weak effect, high ones a strong effect. A word on the pIC50: it is the IC50 on a negative log10 scale, so that one unit is a factor of ten. With `CC(=O)Nc1nc([C@H](Cc2ccc(O)cc2)NC(=O)c2ccc3c(c2)nc(-c2ccoc2)n3C2CCCCC2)cs1`, in [1], the pEC50 is 5.62. In data set [2], this compound registered an inhibition of less than 50%. The pIC50 in [3] was 5.32. Moreover, in data set [4], the result was Active.

In data set [1], `Nc1nc([C@H](Cc2c[nH]c3ccc(O)cc23)NC(=O)c2ccc3c(c2)nc(-c2ccoc2)n3C2CCCCC2)cs1` gave a pEC50 of 5.24. The compound further registered an inhibition in data set [2] of less than 50%. This compound showed a pIC50 in data set [3] of 6.72. The result in [4] was Active.

In the case of `CNc1nc([C@H](Cc2ccc(O)cc2)NC(=O)c2ccc3c(c2)nc(-c2ccoc2)n3C2CCCCC2)cs1`, in data set [1], the pEC50 was 5.15. In data set [2], this compound gave an inhibition of less than 50%. Besides, the pIC50 in data set [3] was 5.55. Further, in [4], the outcome was Active.

On to `CN(C)CCNC(=O)[C@H](Cc1ccc(O)cc1)NC(=O)c1ccc2c(c1)nc(-c1ccoc1)n2C1CCCCC1`, for which the negative-log IC50 (pIC50) in [3] was 5.68.

In turn, `COc1ccc(CCNC(=O)c2ccc3c(c2)nc(-c2ccccn2)n3C2CCCCC2)cc1OC` had a pIC50 in [3] of 4.92.

As for `O=C(N[C@@H](Cc1ccc(O)cc1)C(=O)O)c1ccc2c(c1)nc(-c1ccoc1)n2C1CCCCC1`, the Activity entry in [5] is “Not Active”. For the same compound, the pEC50 in data set [1] is 4.32. This compound gave a pIC50 in [3] of 6.30.

Turning to `COC(=O)[C@H](Cc1c[nH]c2ccc(O)cc12)NC(=O)c1ccc2c(c1)nc(-c1ccoc1)n2C1CCCCC1`, in [5], the Activity result was “Toxic”. Further, testing at 3.4 µM in data set [6] gave an inhibition of 30%. For the same compound, the pIC50 in data set [3] is 6.42.

`CC(=O)Nc1nc([C@H](Cc2ccc(O)cc2)NC(=O)c2ccc3c(c2)nc(-c2ccoc2)n3C2CCCCC2)c[nH]1` had an inhibition in data set [2] of less than 50%. This compound had a pIC50 in data set [3] of 5.38. For the same compound, the result in data set [4] was Active.

On to `O=C(O)c1ccc2c(c1)nc(-c1ccoc1)n2C1CCCCC1`, for which the pIC50 in data set [3] is 5.80.

Compound `O=C(N[C@@H](Cc1ccc(O)cc1)C(=O)Nc1cccnc1)c1ccc2c(c1)nc(-c1ccoc1)n2C1CCCCC1` had a pEC50 in data set [1] of 5.22. For the same compound, the pIC50 in data set [3] was 5.52.

In [2], `Nc1nc([C@H](Cc2ccc(O)cc2)NC(=O)c2ccc3c(c2)nc(-c2ccoc2)n3C2CCCCC2)cs1` yielded an inhibition of less than 50%. Besides, in [3], the pIC50 is 5.89. Further, the outcome in data set [4] was Active.

A word on the logD: it is the decadic logarithm of the distribution of all forms, ionised or not, between an organic phase and buffer at a given pH. Lower therefore signals lower lipophilicity. `O=C(N[C@@H](Cc1c[nH]c2ccc(O)cc12)c1cscn1)c1ccc2c(c1)nc(-c1ccoc1)n2C1CCCCC1`: the logD in data set [7] is 3.8. Moreover, the negative logarithm of the EC50 (pEC50) in data set [1] is 5.77. This compound also had an inhibition in [2] of less than 50%. This compound also showed a pIC50 in data set [3] of 6.52. In addition, in [4], the outcome was Active.

In [3], `CN(C)CCCNC(=O)[C@H](Cc1ccc(O)cc1)NC(=O)c1ccc2c(c1)nc(-c1ccoc1)n2C1CCCCC1` had a pIC50 of 5.72.

With `CN(C)c1nc([C@H](Cc2c[nH]c3ccc(O)cc23)NC(=O)c2ccc3c(c2)nc(-c2ccoc2)n3C2CCCCC2)cs1`, in data set [1], the pEC50 is 5.43. Besides, the inhibition in data set [2] was less than 50%. Besides, in data set [3], the pIC50 is 6.05. The result in [4] was Active.

In general, solubility refers to the dissolved amount per volume that the medium holds. A low value points to little dissolved substance. `O=C(N[C@@H](Cc1c[nH]c2ccc(O)cc12)C(=O)O)c1ccc2c(c1)nc(-c1ccoc1)n2C1CCCCC1` returned a logD in data set [7] of 0.45. The compound also showed a pEC50 in [1] of less than 4.13. Moreover, in data set [3], the pIC50 was 7.30. The inhibition at 74 µM in [8] was determined as 37%. In data set [9], this compound came in with a solubility of more than 850 µg/mL.

In the case of `Cn1cc(C[C@H](NC(=O)c2ccc3c(c2)nc(-c2ccoc2)n3C2CCCCC2)c2csc(N)n2)c2cc(O)ccc21`, in data set [1], the pEC50 was 5.47. The compound further displayed an inhibition in data set [2] of less than 50%. The same compound had a pIC50 in data set [3] of 6.05. Further, the result in data set [4] was Active.

Turning to `O=C(N[C@@H](Cc1ccc(O)cc1)c1cscn1)c1ccc2c(c1)nc(-c1ccoc1)n2C1CCCCC1`, the pEC50 in [1] is 5.37. The inhibition in data set [2] is less than 50%. In [3], this compound showed a pIC50 of 5.18. Also, the result in [4] was Active.

The compound `O=C(N[C@@H](Cc1ccc(O)cc1)C(=O)NCc1ccccn1)c1ccc2c(c1)nc(-c1ccoc1)n2C1CCCCC1` showed a pEC50 in data set [1] of 5.00. Besides, the pIC50 in data set [3] was 5.57.

`CN1CCN(C(=O)[C@H](Cc2ccc(O)cc2)NC(=O)c2ccc3c(c2)nc(-c2ccoc2)n3C2CCCCC2)CC1` showed a pEC50 in [1] of less than 5.05. The compound also had a pIC50 in [3] of 4.96.

Turning to `O=C(N[C@@H](Cc1ccc(O)cc1)C(=O)NCc1cccnc1)c1ccc2c(c1)nc(-c1ccoc1)n2C1CCCCC1`, the pEC50 in [1] is 4.80. In addition, the pIC50 in [3] was 5.59.

Compound `O=C(N[C@@H](Cc1ccc(O)cc1)C(=O)NCc1ccncc1)c1ccc2c(c1)nc(-c1ccoc1)n2C1CCCCC1` had a pEC50 in [1] of less than 5.05. In [3], this compound showed a pIC50 of 5.43.

Consider `O=C(O)COc1ccc2[nH]cc(C[C@H](NC(=O)c3ccc4c(c3)nc(-c3ccoc3)n4C3CCCCC3)C(=O)O)c2c1`, for which the log distribution coefficient (logD) in [7] was -1.6. The compound also showed a pEC50 in data set [1] of 4.19. The compound also gave a pIC50 in [3] of 7.57. The solubility in data set [9] was more than 850 µg/mL.

`O=C(N[C@@H](Cc1ccc(O)cc1)C(=O)NCCN1CCOCC1)c1ccc2c(c1)nc(-c1ccoc1)n2C1CCCCC1` gave a pEC50 in data set [1] of less than 4.89. Besides, the negative-log IC50 (pIC50) in data set [3] was 5.49.

In turn, `CC(=O)Nc1nc([C@H](Cc2c[nH]c3ccc(O)cc23)NC(=O)c2ccc3c(c2)nc(-c2ccoc2)n3C2CCCCC2)cs1` showed a pEC50 in data set [1] of 5.24. In data set [2], the inhibition was less than 50%. The compound further had a pIC50 in [3] of 6.26. Further, in [4], the outcome was Active.

Take `Cc1nc([C@H](Cc2ccc(O)cc2)NC(=O)c2ccc3c(c2)nc(-c2ccoc2)n3C2CCCCC2)cs1`: the pEC50 in data set [1] was 5.13. This compound had an inhibition in [2] of less than 50%. Further, the pIC50 in data set [3] was 5.48. The result in data set [4] was Active.

For `NC(=O)[C@H](Cc1c[nH]c2ccc(O)cc12)NC(=O)c1ccc2c(c1)nc(-c1ccoc1)n2C1CCCCC1`, the pEC50 in data set [1] is 5.10. For the same compound, the pIC50 in [3] is 6.66.

On to `CNc1nc([C@H](Cc2c[nH]c3ccc(O)cc23)NC(=O)c2ccc3c(c2)nc(-c2ccoc2)n3C2CCCCC2)cs1`, for which, in data set [1], the pEC50 is 5.52. In data set [2], this compound had an inhibition of less than 50%. In [3], this compound had a pIC50 of 6.30. Further, in data set [4], the result was Active.

In turn, `CN(C)c1nc([C@H](Cc2ccc(O)cc2)NC(=O)c2ccc3c(c2)nc(-c2ccoc2)n3C2CCCCC2)cs1` gave a pEC50 in data set [1] of 5.08. In data set [2], the inhibition was less than 50%. The pIC50 in data set [3] was 5.29. In addition, the result in data set [4] was Active.

In the case of `NC(=O)[C@H](Cc1ccc(O)cc1)NC(=O)c1ccc2c(c1)nc(-c1ccoc1)n2C1CCCCC1`, the logD in data set [7] came to 3.1. Moreover, the pEC50 in data set [1] was 4.89. In addition, the pIC50 in data set [3] was 6.10.

`Cc1nc([C@H](Cc2c[nH]c3ccc(O)cc23)NC(=O)c2ccc3c(c2)nc(-c2ccoc2)n3C2CCCCC2)cs1`: the logD in data set [7] stood at 4.6. The pEC50 in data set [1] was 5.62. This compound also gave an inhibition in data set [2] of less than 50%. This compound also showed a pIC50 in data set [3] of 6.52. In data set [9], this compound returned a solubility of less than 0.1 µg/mL. In addition, the outcome in data set [4] was Active.

In the case of `CC(C)[C@H](Cc1ccc(O)cc1)NC(=O)c1ccc2c(c1)nc(-c1ccoc1)n2C1CCCCC1`, in data set [7], the logD was found to be 3.4. This compound gave a pEC50 in [1] of 5.46. The pIC50 in [3] was 5.37.

For the compound `O=C(N[C@@H](Cc1ccc(O)cc1)C(=O)N1CCOCC1)c1ccc2c(c1)nc(-c1ccoc1)n2C1CCCCC1`, the pIC50 in data set [3] was 5.02.

As for `CN(C)C(=O)[C@H](Cc1ccc(O)cc1)NC(=O)c1ccc2c(c1)nc(-c1ccoc1)n2C1CCCCC1`, the pIC50 in [3] is 5.31.

Values taken from ChEMBL document CHEMBL1149312, “Non-nucleoside benzimidazole-based allosteric inhibitors of the hepatitis C virus NS5B polymerase: inhibition of subgenomic hepatitis C virus RNA replicons in Huh-7 cells” (J Med Chem, 2004).
